Measurements reported in ChEMBL document CHEMBL2146369, “Oxazolo[3,2-a]pyridine. A new structural scaffold for the reversal of multi-drug resistance in Leishmania” (Bioorg Med Chem Lett, 2012).
The source made the active and inactive calls. No cut-off for these calls is given here.

How the values were obtained:
THP-1 = experiment: Cytotoxicity against PMA-stimulated human THP1 cells after 72 hrs by MTT assay; assay type: cell-based; settings: THP-1, 72 h
Procedure, shortened: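 THP-1 cells grown at 37 °C, 5% CO2 in RPMI-1640 with 10% iFBS, […], penicillin and streptomycin. Differentiated to macrophages with 20 ng/mL PMA for 48 h, then 24 h in fresh medium. MTT viability assay run as for parasites but incubated at 37 °C. IC50 determined.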

Leishmania tropica [1] = experiment: Potentiation of miltefosine-induced antileishmanial activity against promastigotes of multidrug-resistant Leishmania tropica assessed as fold decrease in miltefosine IC50 at 6 uM after 72 hrs by MTT assay; assay type: functional
Procedure, shortened: (§1)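 MDR L. tropica promastigotes given increasing DNM or miltefosine concentrations, with or without 6 µM modulator, for 72 h at 28 °C. Viability measured by MTT absorbance at 540 nm. IC50 taken for each condition. Reversal index is drug IC50 without modulator divided by IC50 with it. Three independent experiments.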

Leishmania tropica [2] = experiment: Antileishmanial activity against promastigotes of wild type Leishmania tropica LRC after 72 hrs by MTT assay; assay type: functional, organism-based
Procedure, shortened: (§2)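 Promastigotes of wild-type L. tropica LRC clone or DNM-selected MDR line (kept in 150 µM DNM or 30 µM MLF), grown at 28 °C in modified RPMI 1640 with 20% heat-inactivated FBS. Exposed to compounds without DNM for 72 h at 28 °C. Viability read by MTT absorbance at 540 nm, expressed relative to untreated parasites.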

Leishmania tropica [3] = experiment: Resistance ratio of IC50 for multidrug-resistant Leishmania tropica and IC50 for wild type Leishmania tropica LRC; assay type: functional
Procedure, shortened: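 DNM-selected MDR and parental wild-type L. tropica promastigotes treated with increasing drug concentrations for 72 h at 28 °C. Viability read by MTT at 540 nm. Ratio of MDR IC50 to parental IC50 calculated.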

Leishmania tropica [4] = experiment: Antileishmanial activity against promastigotes of multidrug-resistant Leishmania tropica after 72 hrs by MTT assay; assay type: functional, organism-based; procedure, shortened: as §2
Leishmania tropica [5] = experiment: Potentiation of daunomycin-induced antileishmanial activity against promastigotes of multidrug-resistant Leishmania tropica assessed as fold decrease in daunomycin IC50 at 6 uM after 72 hrs by MTT assay; assay type: functional; procedure, shortened: as §1
Leishmania tropica [6] = experiment: Potentiation of daunomycin-induced antileishmanial activity against promastigotes of multidrug-resistant Leishmania tropica at 3 to 8 uM after 72 hrs by MTT assay; assay type: functional, organism-based

Structure (SMILES) | IC50 (THP-1) | fold change (FC) (Leishmania tropica [1]) | fold change (FC) (Leishmania tropica [5]) | also measured
COC(=O)C1=C(C)N2CCO[C@@]2(C)[C@@H](C(=O)OCc2ccccc2)[C@@H]1c1cccc([N+](=O)[O-])c1 (racemic) | > 400 µM |  |  | 
COC(=O)C1=C(C)N2C[C@@H](C)O[C@]2(C)[C@H](C(=O)OC(C)(C)C)[C@H]1c1cccc(Cl)c1 | > 400 µM | 8.7 |  | 
COC(=O)C1=C(C)N2CCO[C@@]2(C)[C@@H](CO)[C@@H]1c1cccc([N+](=O)[O-])c1 (racemic) | > 400 µM |  |  | 
COc1cccc2c1C(=O)c1c(O)c3c(c(O)c1C2=O)C[C@@](O)(C(C)=O)C[C@@H]3O[C@H]1C[C@H](N)[C@H](O)[C@H](C)O1 [DAUNORUBICIN] | 26.9 µM |  |  | IC50 (Leishmania tropica [2]): 2.8 µM; Ratio IC50 (Leishmania tropica [3]): 64; IC50 (Leishmania tropica [4]): 180 µM
COC(=O)C1=C(C)N2CCO[C@@]2(C)[C@@H](C(=O)OC)[C@@H]1c1cccc([N+](=O)[O-])c1 (racemic) | > 400 µM | 3.4 | 3.9 | Activity (Leishmania tropica [6]): Active
COC(=O)C1=C(C)N2CCS[C@@]2(C)[C@@H](C(=O)OC)[C@@H]1c1cccc(Cl)c1 (racemic) | > 400 µM | 3.5 | 2.2 | Activity (Leishmania tropica [6]): Active
COC(=O)C1=C(C)N2C(=O)[C@H](C)O[C@@]2(C)[C@@H](C(=O)OC)[C@@H]1c1cccc(Cl)c1 (racemic) | > 400 µM |  |  | 
C=CCOC(=O)[C@H]1[C@H](c2cccc(Cl)c2)C(C(=O)OC)=C(C)N2CCO[C@@]12C (racemic) |  |  | >5 | 
CC(=O)O[C@H]1C[C@](C)(O)[C@]23OC(C)(C)[C@H](C[C@H](OC(=O)c4ccco4)[C@]2(C)[C@H]1OC(C)=O)[C@H]3OC(=O)c1ccco1 |  | 6 | 4.7 | 
COC(=O)C1=C(C)N2CCO[C@@]2(C)[C@@H](C(=O)OC)[C@@H]1c1ccc[nH]1 (racemic) | > 400 µM | 1.9 | 1.3 | Activity (Leishmania tropica [6]): Active
COC(=O)C1=C(C)N2CCO[C@@]2(C)[C@@H](C(=O)OCc2ccccc2)[C@@H]1c1cccc(Cl)c1 (racemic) | > 400 µM |  |  | 
CCCCCCCCCCCCCCCCOP(=O)([O-])OCC[N+](C)(C)C [MILTEFOSINE] | 7 µM |  |  | IC50 (Leishmania tropica [2]): 10.9 µM; Ratio IC50 (Leishmania tropica [3]): 22; IC50 (Leishmania tropica [4]): 240 µM
COC(=O)C1=C(C)N2CCCO[C@@]2(C)[C@@H](C(=O)OC)[C@@H]1c1cccc(Cl)c1 (racemic) | > 400 µM | 1.5 | 3.2 | Activity (Leishmania tropica [6]): Active
COC(=O)C1=C(C)N2C[C@H](C)O[C@@]2(C)[C@@H](C(=O)OC)[C@@H]1c1cccc(Cl)c1 | > 400 µM |  | >6 | 
COC(=O)C1=C(C)N2CCO[C@@]2(C)[C@@H](C(=O)OC)[C@@H]1c1ccco1 (racemic) | > 400 µM |  |  | 
